Measurements as given in article PMC3321094 (Nature, 2012).
Numbering of substitutions follows the chain as printed. Names may count otherwise. Where no end group is shown, it is not given here.

T1: Histone H4K20me3 peptide 14-25 (Homo sapiens, UniProt P62805)
T1 chain: GGAKRHRK(Me3)VLRD

T2: Histone H4K20me2 peptide 14-25 (Homo sapiens, UniProt P62805)
T2 chain: GGAKRHRK(Me2)VLRD

B1: ORC1 BAH domain (hORC1BAH) 1-185 (protein)
chain: MAHYPTRLKTRKTYSWVGRPLLDRKLHYQTYREMCVKTEGCSTEIHIQIGQFVLIEGDDDENPYVAKLLELFEDDSDPPPKKRARVQWFVRFCEVPACKRHLLGRKPGAQEIFWYDYPACDSNINAETIIGLVRVIPLAPKDVVPTNLKNEKTLFVKLSWNEKKFRPLSSELFAELNKPQESAAK
B2: hORC1Y64A: H4K20me2-binding pocket mutant Y64A of human ORC1 (protein, UniProt Q13415 1-861, looked up, variant Y64A)
Origin recognition complex …: MAHYPTRLKTRKTYSWVGRPLLDRKLHYQTYREMCVKTEGCSTEIHIQIGQFVLIEGDDDENPAVAKLLELFEDDSDPPPKKRARVQWFVRFCEVPACKRHLLGRKPGAQEIFWYDYPACDSNINAETIIGLVRVIPLAPKDVVPTNLKNEKTLFVKLSWNEKKFRPLSSELFAELNKPQESAAKCQKPVRAKSKSAESPSWTPAEHVAKRIESRHSASKSRQTPTHPLTPRARKRLELGNLGNPQMSQQTSCASLDSPGRIKRKVAFSEITSPSKRSQPDKLQTLSPALKAPEKTRETGLSYTEDDKKASPEHRIILRTRIAASKTIDIREERTLTPISGGQRSSVVPSVILKPENIKKRDAKEAKAQNEATSTPHRIRRKSSVLTMNRIRQQLRFLGNSKSDQEEKEILPAAEISDSSSDEEEASTPPLPRRAPRTVSRNLRSSLKSSLHTLTKVPKKSLKPRTPRCAAPQIRSRSLAAQEPASVLEEARLRLHVSAVPESLPCREQEFQDIYNFVESKLLDHTGGCMYISGVPGTGKTATVHEVIRCLQQAAQANDVPPFQYIEVNGMKLTEPHQVYVQILQKLTGQKATANHAAELLAKQFCTRGSPQETTVLLVDELDLLWTHKQDIMYNLFDWPTHKEARLVVLAIANTMDLPERIMMNRVSSRLGLTRMCFQPYTYSQLQQILRSRLKHLKAFEDDAIQLVARKVAALSGDARRCLDICRRATEICEFSQQKPDSPGLVTIAHSMEAVDEMFSSSYITAIKNSSVLEQSFLRAILAEFRRSGLEEATFQQIYSQHVALCRMEGLPYPTMSETMAVCSHLGSCRLLLVEPSRNDLLLRVRLNVSQDDVLYALKDE
B3: hORC1W88A: H4K20me2-binding pocket mutant W88A of human ORC1 (protein, UniProt Q13415 1-861, looked up, variant W88A)
Origin recognition complex …: B2 Origin recognition complex … with A64Y, W88A
B4: ORC1 BAH domain (mORC1BAH) 9-170 (protein)
chain: KTRQTFSWVGRPLPNRKQFQQMYREICMKINDGSEIHIKVGQFVLIQGEDNKKPYVAKLIELFQNGAEVPPKKCARVQWFVRFLEIPVSKRHLLGRSPPAQEIFWYDCSDWDNKINVETIIGPVQVVALAPEEVIPVDQKSEETLFVKLSWNKKDFAPLPPE

Legend:
[1] = biological target: T1, Histone H4K20me3 peptide 14-25; assay: ITC
[2] = test system: ORC components (ORC2, ORC3 and ORC5); assay: Affinity purification of FLAG-ORC1 complexes from U2OS cells; type: cell-based, human; details: vs wild-type ORC1, Western blot
chromatin = assay: Small-scale biochemical fractionation: ORC chromatin association; type: cell-based, human; details: cells stably expressing ORC1 protein, in comparison to hORC1; Western blot
[3] = test system: ORC components (ORC2, ORC3 and ORC5); assay: Affinity purification of FLAG-ORC1 complexes from HT1080 cells; type: cell-based, human; details: vs wild-type ORC1, Western blot
WI38 cells = assay: Cell-cycle profile of WI38 cells by flow cytometry; type: cell-based, human; details: WI38 primary fibroblast, relative to wild-type hORC1
How it was run: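 WI38 cells transiently expressing GFP plus wild-type ORC1 or an H4K20me2-binding-pocket point mutant (Y64A or W88A). Cell-cycle profile determined by flow cytometry, gating on GFP-positive cells so that only transfected cells are scored. Percentage of cells in each cell-cycle phase and the S/G1 ratio are calculated per transfection. Two experiments, s.d. reported.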

[4] = biological target: T2, Histone H4K20me2 peptide 14-25; assay: ITC

| Kd [1] | Kd [4] | Molecule | efficiency of affinity purification of ORC2, ORC3 and ORC5 [2] | ORC1 enrichment at chromatin (chromatin) | efficiency of affinity purification of ORC2, ORC3 and ORC5 [3] | S phase population (WI38 cells) | S/G1 ratio (in words) (WI38 cells) |
| --- | --- | --- | --- | --- | --- | --- | --- |
| 40 µM |  | B1 |  |  |  |  |  |
|  |  | B2 | equal to that observed with the wild-type protein | considerably reduced | equal to that observed with the wild-type protein | decreased S phase population | lower S/G1 ratio |
|  |  | B3 | equal to that observed with the wild-type protein | considerably reduced | equal to that observed with the wild-type protein | decreased S phase population | lower S/G1 ratio |
|  | 9.6 µM | B4 |  |  |  |  |  |
